Active and inactive are the calls of the source. The rule behind the calls is not given here.
Experiments:
CAKI-1 = assay: Growth inhibition of human CAKI-1 cells; assay type: functional
DU-145 = assay: Growth inhibition of human DU145 cells; assay type: functional
[1] = Growth inhibition of human HCT15 cells; assay type: functional
T47D = assay: Growth inhibition of human T47D cells; assay type: functional
ACHN = assay: Growth inhibition of human ACHN cells; assay type: functional
HOP-62 = assay: Growth inhibition of human HOP62 cells; assay type: functional
SNB-75 = assay: Growth inhibition of human SNB75 cells; assay type: functional
SK-MEL-2 = assay: Growth inhibition of human SK-MEL-2 cells; assay type: functional
[2] = molecular target: T1, Proteasome Macropain subunit MB1 (Homo sapiens, UniProt P28074); assay: Inhibition of chymotrypsin-like activity of 20S proteasome in human erythrocytes using Suc-Leu-Leu-Val-Tyr-AMC as substrate by fluorescence assay; details: read-out: Ki
T1 sequence (P28074 whole entry): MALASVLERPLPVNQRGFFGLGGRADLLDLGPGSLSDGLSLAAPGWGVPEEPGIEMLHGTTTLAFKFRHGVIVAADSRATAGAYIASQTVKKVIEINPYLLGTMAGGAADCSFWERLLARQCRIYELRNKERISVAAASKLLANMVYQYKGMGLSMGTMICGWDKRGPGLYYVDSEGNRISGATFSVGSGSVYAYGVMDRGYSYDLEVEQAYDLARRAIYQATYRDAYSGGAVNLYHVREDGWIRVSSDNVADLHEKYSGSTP

[3] = Growth inhibition of human OVCAR3 cells; assay type: functional; details: OVCAR-3
[4] = Cytotoxicity against human CNSC cells assessed as cell growth at 10 uM relative to control; assay type: functional; details: read-out: Activity
Outline: (§1)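 Single-concentration screen against a panel of human cancer cell lines. Each value is the mean percent growth across the cell lines of that tumour subpanel.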

[5] = Cytotoxicity against human colon cancer cells assessed as cell growth at 10 uM relative to control; assay type: functional; details: Cancer cell lines, read-out: Activity; outline: as §1
[6] = Cytotoxicity against human breast cancer cells assessed as cell growth at 10 uM relative to control; assay type: functional; details: Cancer cell lines, read-out: Activity; outline: as §1
NCI-H23 = assay: Growth inhibition of human NCI-H23 cells; assay type: functional
[7] = molecular target: Proteasome Macropain subunit (Homo sapiens) (UniProt P49721); assay: Inhibition of trypsin-like activity of 20S proteasome in human erythrocytes using Boc-Leu-Arg-Arg-AMC as substrate by fluorescence assay; assay type: cell-based
Sequence of Proteasome Macropain subunit (Homo sapiens) (P49721 whole entry): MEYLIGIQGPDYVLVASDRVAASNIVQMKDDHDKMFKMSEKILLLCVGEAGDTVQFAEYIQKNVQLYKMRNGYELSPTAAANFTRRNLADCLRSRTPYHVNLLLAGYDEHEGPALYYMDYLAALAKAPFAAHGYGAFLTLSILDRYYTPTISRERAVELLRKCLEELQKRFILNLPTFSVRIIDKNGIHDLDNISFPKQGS
Outline: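 Human 20S proteasome 0.0025 mg/mL at 30 °C in 50 mM Tris pH 7.4, 50 mM NaCl, 0.5 mM EDTA, 0.03% SDS, 7.5% DMSO. Varied inhibitor concentrations; AMC release monitored continuously for 10 min, ex 380/em 460 nm. Ki derived from progress-curve IC50 fit.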

NCI-H522 = assay: Growth inhibition of human NCI-H522 cells; assay type: functional
SR = assay: Growth inhibition of human SR cells; assay type: functional
HL-60(TB) = assay: Growth inhibition of human HL-60(TB) cells; assay type: functional; details: read-out: LC50 (the source's name)
[8] = Growth inhibition of human Hs 578T cells; assay type: functional
[9] = Growth inhibition of human LOXIMVI cells; assay type: functional; details: LOX IMVI
M14 = assay: Growth inhibition of human M14 cells; assay type: functional
TK-10 = assay: Growth inhibition of human TK10 cells; assay type: functional
[10] = Cytotoxicity against human prostate cancer cells assessed as cell growth at 10 uM relative to control; assay type: functional; details: Cancer cell lines, read-out: Activity; outline: as §1
[11] = Growth inhibition of human HOP92 cells; assay type: functional
[12] = Growth inhibition of human MOLT4 cells; assay type: functional
COLO 205 = assay: Growth inhibition of human COLO205 cells; assay type: functional
[13] = Cytotoxicity against human NSCLC cells assessed as cell growth at 10 uM relative to control; assay type: functional; details: read-out: Activity; outline: as §1
786-0 = assay: Growth inhibition of human 786-0 cells; assay type: functional
[14] = Growth inhibition of human SF295 cells; assay type: functional; details: SF-295
[15] = Growth inhibition of human SF539 cells; assay type: functional
HCT-116 = assay: Growth inhibition of human HCT116 cells; assay type: functional
IGROV-1 = assay: Growth inhibition of human IGROV1 cells; assay type: functional
NCI-H226 = assay: Growth inhibition of human NCI-H226 cells; assay type: functional
[16] = Growth inhibition of human NCI-ADR-RES cells; assay type: functional
SK-MEL-28 = assay: Growth inhibition of human SK-MEL-28 cells; assay type: functional
SK-MEL-5 = assay: Growth inhibition of human SK-MEL-5 cells; assay type: functional
SN12C = assay: Growth inhibition of human SN12C cells; assay type: functional
[17] = Growth inhibition of human UACC62 cells; assay type: functional; details: UACC-62
[18] = read-out: LC50 (the source's name)

CC(C)C[C@H](NC(=O)CCn1ccc2ccc(Br)cc2c1=O)B(O)O
GI50 (CAKI-1): 0.47 µM | TGI (CAKI-1): 10 µM | CC50 (CAKI-1; [18]): > 100 µM | GI50 (DU-145): 0.71 µM | TGI (DU-145): > 100 µM | CC50 (DU-145; [18]): > 100 µM | GI50 ([1]; HCT-15): 1.61 µM | TGI ([1]; HCT-15): 22.1 µM | CC50 ([1]; HCT-15, read-out: LC50 (the source's name)): > 100 µM | GI50 (T47D): 0.78 µM | TGI (T47D): 6.09 µM | CC50 (T47D; [18]): > 100 µM | GI50 (ACHN): 0.41 µM | TGI (ACHN): > 100 µM | CC50 (ACHN; [18]): > 100 µM | GI50 (HOP-62): 2.63 µM | TGI (HOP-62): 9.29 µM | CC50 (HOP-62; [18]): > 100 µM | GI50 (SNB-75): 0.46 µM | LC50 (SNB-75): > 100 µM | TGI (SNB-75): 3.82 µM | GI50 (SK-MEL-2): 0.46 µM | LC50 (SK-MEL-2): > 100 µM | TGI (SK-MEL-2): 4.56 µM | Ki [2]: 0.06 µM | GI50 [3]: 0.33 µM | LC50 (concentration killing 50% of cells) [3]: 10.6 µM | TGI [3]: 1.21 µM | growth at 10 µM [4]: 6.51% | growth at 10 µM [5]: 4.45% | growth at 10 µM [6]: 2.31% | GI50 (NCI-H23): 1.59 µM | TGI (NCI-H23): > 100 µM | CC50 (NCI-H23; [18]): > 100 µM | inhibition [7]: inactive | GI50 (NCI-H522): 0.3 µM | LC50 (NCI-H522): > 100 µM | TGI (NCI-H522): 2.25 µM | GI50 (SR): 0.26 µM | TGI (SR): 11.6 µM | CC50 (SR; [18]): > 100 µM | CC50 (HL-60(TB)): > 100 µM | GI50 [8]: 0.43 µM | TGI [8]: 6.2 µM | CC50 [8, 18]: > 100 µM | GI50 [9]: 0.22 µM | TGI [9]: 0.61 µM | GI50 (M14): 0.36 µM | LC50 (concentration killing 50% of cells) (M14): > 100 µM | TGI (M14): 3.88 µM | GI50 (TK-10): 0.37 µM | LC50 (TK-10): > 100 µM | TGI (TK-10): 15.6 µM | growth at 10 µM [10]: 34.5% | GI50 ([11]; HOP-92): 1.34 µM | TGI ([11]; HOP-92): 5.61 µM | CC50 ([11]; HOP-92, read-out: LC50 (the source's name)): > 100 µM | GI50 ([12]; MOLT-4): 0.31 µM | TGI ([12]; MOLT-4): > 100 µM | CC50 ([12]; MOLT-4, read-out: LC50 (the source's name)): > 100 µM | GI50 (COLO 205): 0.85 µM | TGI (COLO 205): > 100 µM | CC50 (COLO 205; [18]): > 100 µM | growth at 10 µM [13]: 8.79% | GI50 (786-0): 0.82 µM | TGI (786-0): > 100 µM | CC50 (786-0; [18]): > 100 µM | GI50 [14]: 0.58 µM | LC50 [14]: 75.5 µM | TGI [14]: 4.51 µM | GI50 ([15]; SF-539): 0.21 µM | TGI ([15]; SF-539): 0.6 µM | CC50 ([15]; SF-539, read-out: LC50 (the source's name)): > 100 µM | GI50 (HCT-116): 0.34 µM | LC50 (HCT-116): > 100 µM | TGI (HCT-116): 2.55 µM | GI50 (IGROV-1): 5.1 µM | LC50 (IGROV-1): > 100 µM | TGI (IGROV-1): > 100 µM | GI50 (NCI-H226): 0.19 µM | TGI (NCI-H226): 0.42 µM | CC50 (NCI-H226; [18]): 0.95 µM | GI50 [16]: 17.4 µM | LC50 [16]: > 100 µM | TGI [16]: > 100 µM | GI50 (SK-MEL-28): 0.52 µM | TGI (SK-MEL-28): 29.7 µM | CC50 (SK-MEL-28; [18]): > 100 µM | GI50 (SK-MEL-5): 0.37 µM | LC50 (concentration killing 50% of cells) (SK-MEL-5): 82.5 µM | TGI (SK-MEL-5): 3.11 µM | GI50 (SN12C): 1.5 µM | TGI (SN12C): 11.5 µM | CC50 (SN12C; [18]): > 100 µM | GI50 [17]: 0.46 µM | LC50 (concentration killing 50% of cells) [17]: 28.5 µM | TGI [17]: 2.44 µM

Reference: ChEMBL document CHEMBL3286129, “Optimization of peptidomimetic boronates bearing a P3 bicyclic scaffold as proteasome inhibitors” (Eur J Med Chem, 2014)
